The M2OR odorant receptor database

Assays:
Conditions in all cases: stereoisomer not certain
OR52I1 (Homo sapiens) = biological target: T1, OR52I1 (Homo sapiens) (UniProt Q8NGK6)
T1 sequence (whole entry): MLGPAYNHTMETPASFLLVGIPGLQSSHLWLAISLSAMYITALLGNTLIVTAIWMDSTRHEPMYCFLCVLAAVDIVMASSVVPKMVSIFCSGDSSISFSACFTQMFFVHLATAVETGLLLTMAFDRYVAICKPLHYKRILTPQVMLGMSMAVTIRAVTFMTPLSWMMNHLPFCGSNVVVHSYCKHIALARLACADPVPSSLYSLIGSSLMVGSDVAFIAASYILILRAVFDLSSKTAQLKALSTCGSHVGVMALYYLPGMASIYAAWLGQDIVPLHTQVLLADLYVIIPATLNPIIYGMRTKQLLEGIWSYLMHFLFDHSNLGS
Summary of the method: (§1)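 Assay methods differ from source to source, frequently being transient luciferase assays in mammalian cell lines. For each receptor–molecule pair, the label responsive (active) applies when the original authors judged the measured signal statistically different from baseline, and non-responsive (inactive) applies otherwise.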

OR52I2 (Homo sapiens) = biological target: T2, OR52I2 (Homo sapiens) (UniProt Q8NH67)
T2 sequence (whole entry): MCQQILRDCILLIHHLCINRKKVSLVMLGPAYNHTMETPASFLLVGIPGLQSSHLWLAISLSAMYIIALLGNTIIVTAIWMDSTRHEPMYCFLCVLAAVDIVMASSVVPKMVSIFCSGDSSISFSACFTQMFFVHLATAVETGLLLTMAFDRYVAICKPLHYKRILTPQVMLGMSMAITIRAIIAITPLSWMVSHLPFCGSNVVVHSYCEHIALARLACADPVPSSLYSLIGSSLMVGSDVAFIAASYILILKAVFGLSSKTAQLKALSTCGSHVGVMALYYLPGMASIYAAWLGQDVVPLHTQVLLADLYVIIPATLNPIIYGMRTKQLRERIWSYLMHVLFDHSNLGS
Summary of the method: as §1

OR52J3 (Homo sapiens) = OR52J3 (Homo sapiens) (UniProt Q8NH60)
OR52J3 (Homo sapiens), sequence (Q8NH60 whole entry): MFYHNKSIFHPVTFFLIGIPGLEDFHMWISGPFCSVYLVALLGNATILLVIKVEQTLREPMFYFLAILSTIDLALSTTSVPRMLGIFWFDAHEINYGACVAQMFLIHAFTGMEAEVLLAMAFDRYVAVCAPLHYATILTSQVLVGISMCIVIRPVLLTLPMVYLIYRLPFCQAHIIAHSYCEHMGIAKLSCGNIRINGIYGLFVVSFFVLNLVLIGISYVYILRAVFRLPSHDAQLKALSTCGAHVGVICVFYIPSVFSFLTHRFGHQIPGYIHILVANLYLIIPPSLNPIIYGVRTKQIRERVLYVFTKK
Summary of the method: as §1

OR52K1 (Homo sapiens) = biological target: T3, OR52K1 (Homo sapiens) (UniProt Q8NGK4)
T3 sequence (whole entry): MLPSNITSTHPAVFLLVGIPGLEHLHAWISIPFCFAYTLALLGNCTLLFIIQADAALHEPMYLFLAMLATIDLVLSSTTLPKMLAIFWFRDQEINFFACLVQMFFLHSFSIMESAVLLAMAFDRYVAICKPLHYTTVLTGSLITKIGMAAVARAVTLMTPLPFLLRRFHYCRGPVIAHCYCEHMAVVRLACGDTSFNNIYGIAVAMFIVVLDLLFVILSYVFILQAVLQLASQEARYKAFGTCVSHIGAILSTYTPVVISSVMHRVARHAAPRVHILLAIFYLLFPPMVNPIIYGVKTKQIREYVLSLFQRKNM
Summary of the method: as §1

OR52K2 (Homo sapiens) = biological target: T4, OR52K2 (Homo sapiens) (UniProt Q8NGK3)
T4 sequence (whole entry): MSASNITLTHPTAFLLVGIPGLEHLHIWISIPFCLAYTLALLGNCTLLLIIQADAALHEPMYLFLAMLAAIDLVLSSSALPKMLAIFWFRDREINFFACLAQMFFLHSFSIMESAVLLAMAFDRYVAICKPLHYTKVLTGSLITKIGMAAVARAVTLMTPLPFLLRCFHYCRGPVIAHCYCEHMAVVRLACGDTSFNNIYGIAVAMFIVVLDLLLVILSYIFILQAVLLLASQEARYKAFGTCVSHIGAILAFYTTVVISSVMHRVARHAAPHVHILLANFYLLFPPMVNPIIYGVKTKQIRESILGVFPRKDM
Summary of the method: as §1

OR52L1 (Homo sapiens) = biological target: T5, OR52L1 (Homo sapiens) (UniProt Q8NGH7)
T5 sequence (whole entry): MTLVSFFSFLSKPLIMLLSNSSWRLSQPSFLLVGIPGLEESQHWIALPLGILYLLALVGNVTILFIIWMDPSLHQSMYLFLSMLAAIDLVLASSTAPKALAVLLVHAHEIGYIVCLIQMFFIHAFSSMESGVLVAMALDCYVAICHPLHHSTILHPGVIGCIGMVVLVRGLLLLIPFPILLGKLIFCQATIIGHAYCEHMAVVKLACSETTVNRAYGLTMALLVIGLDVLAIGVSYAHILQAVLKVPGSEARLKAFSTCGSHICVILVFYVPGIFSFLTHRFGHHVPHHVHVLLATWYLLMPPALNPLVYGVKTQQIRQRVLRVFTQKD
Summary of the method: as §1

OR52M1 (Homo sapiens) = biological target: T6, OR52M1 (Homo sapiens) (UniProt Q8NGK5)
T6 sequence (whole entry): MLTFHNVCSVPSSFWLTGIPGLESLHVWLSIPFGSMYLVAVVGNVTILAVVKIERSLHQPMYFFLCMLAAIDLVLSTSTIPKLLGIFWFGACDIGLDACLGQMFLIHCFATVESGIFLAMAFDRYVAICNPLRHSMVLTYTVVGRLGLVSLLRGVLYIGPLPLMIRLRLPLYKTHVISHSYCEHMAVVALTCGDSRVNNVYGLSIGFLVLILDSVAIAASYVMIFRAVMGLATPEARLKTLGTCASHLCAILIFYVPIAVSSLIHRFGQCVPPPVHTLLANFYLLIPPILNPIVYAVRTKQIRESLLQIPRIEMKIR
Summary of the method: as §1

OR52N1 (Homo sapiens) = biological target: T7, OR52N1 (Homo sapiens) (UniProt Q8NH53)
T7 sequence (whole entry): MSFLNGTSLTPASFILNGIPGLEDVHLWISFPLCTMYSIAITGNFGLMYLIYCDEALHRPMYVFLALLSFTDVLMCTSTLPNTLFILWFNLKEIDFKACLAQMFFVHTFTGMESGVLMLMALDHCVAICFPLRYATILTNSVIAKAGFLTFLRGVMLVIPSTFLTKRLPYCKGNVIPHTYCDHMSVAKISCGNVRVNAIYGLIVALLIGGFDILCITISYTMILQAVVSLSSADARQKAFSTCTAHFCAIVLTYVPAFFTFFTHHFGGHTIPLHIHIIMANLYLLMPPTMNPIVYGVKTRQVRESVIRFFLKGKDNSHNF
Summary of the method: as §1

OR52N2 (Homo sapiens) = biological target: T8, OR52N2 (Homo sapiens) (UniProt Q8NGI0)
T8 sequence (whole entry): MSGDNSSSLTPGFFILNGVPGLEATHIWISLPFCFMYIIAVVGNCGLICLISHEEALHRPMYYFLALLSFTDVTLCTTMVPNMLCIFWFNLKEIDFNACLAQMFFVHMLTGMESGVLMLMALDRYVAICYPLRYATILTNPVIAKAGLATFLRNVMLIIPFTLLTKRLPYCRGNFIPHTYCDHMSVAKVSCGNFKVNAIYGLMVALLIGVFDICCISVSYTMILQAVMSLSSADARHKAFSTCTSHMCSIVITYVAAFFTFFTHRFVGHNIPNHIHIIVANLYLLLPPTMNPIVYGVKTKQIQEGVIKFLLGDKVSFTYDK
Summary of the method: as §1

OR52N4 (Homo sapiens) = biological target: T9, OR52N4 (Homo sapiens) (UniProt Q8NGI2)
T9 sequence (whole entry): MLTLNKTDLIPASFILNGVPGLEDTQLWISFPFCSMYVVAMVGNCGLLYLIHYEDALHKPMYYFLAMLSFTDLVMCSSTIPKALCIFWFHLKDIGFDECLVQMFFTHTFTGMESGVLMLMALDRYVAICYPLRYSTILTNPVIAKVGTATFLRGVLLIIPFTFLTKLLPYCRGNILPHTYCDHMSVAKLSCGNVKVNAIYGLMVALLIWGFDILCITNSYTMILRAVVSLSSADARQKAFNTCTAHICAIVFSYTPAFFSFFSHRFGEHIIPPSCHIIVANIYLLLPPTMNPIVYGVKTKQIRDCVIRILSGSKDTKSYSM
Summary of the method: as §1

OR52N5 (Homo sapiens) = biological target: T10, OR52N5 (Homo sapiens) (UniProt Q8NH56)
T10 sequence (whole entry): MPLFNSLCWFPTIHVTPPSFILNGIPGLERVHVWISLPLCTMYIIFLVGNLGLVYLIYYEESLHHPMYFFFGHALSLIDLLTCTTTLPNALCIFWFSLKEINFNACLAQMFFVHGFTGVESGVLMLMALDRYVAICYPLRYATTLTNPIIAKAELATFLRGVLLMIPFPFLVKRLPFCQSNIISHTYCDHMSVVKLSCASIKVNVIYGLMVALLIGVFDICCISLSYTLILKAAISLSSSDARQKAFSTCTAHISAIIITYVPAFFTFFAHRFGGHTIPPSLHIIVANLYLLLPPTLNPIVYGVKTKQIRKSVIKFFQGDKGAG
Summary of the method: as §1

OR52R1 (Homo sapiens) = biological target: T11, OR52R1 (Homo sapiens) (UniProt Q8NGF1)
T11 sequence (whole entry): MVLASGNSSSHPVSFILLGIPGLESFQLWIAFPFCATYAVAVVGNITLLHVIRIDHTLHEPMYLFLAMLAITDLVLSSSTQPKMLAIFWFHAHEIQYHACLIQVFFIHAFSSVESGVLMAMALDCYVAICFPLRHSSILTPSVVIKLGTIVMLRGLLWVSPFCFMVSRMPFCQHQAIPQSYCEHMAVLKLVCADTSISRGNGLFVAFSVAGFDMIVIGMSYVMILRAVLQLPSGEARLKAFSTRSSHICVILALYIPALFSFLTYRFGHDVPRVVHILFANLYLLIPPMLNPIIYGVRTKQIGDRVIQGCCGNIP
Summary of the method: as §1

OR52W1 (Homo sapiens) = biological target: T12, OR52W1 (Homo sapiens) (UniProt Q6IF63)
T12 sequence (whole entry): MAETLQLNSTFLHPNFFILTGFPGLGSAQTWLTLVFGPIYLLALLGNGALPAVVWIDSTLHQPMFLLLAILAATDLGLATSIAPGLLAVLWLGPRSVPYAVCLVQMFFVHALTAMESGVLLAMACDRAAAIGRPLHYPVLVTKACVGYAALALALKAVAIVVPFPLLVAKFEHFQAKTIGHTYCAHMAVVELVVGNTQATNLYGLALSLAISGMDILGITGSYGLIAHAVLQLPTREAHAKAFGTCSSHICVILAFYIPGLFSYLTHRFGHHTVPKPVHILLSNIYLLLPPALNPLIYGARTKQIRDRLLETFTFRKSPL
Summary of the method: as §1

OR56A1 (Homo sapiens) = biological target: T13, OR56A1 (Homo sapiens) (UniProt Q8NGH5)
T13 sequence (whole entry): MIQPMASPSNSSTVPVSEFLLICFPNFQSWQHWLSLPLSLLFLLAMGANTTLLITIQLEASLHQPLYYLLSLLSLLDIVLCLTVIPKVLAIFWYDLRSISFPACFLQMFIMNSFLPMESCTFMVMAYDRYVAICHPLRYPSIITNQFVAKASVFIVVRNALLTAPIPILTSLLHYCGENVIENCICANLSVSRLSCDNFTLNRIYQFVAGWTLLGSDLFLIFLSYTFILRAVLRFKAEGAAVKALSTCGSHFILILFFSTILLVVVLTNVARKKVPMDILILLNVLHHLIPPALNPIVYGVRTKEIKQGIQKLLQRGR
Summary of the method: as §1

OR56A3 (Homo sapiens) = biological target: T14, OR56A3 (Homo sapiens) (UniProt Q8NH54)
T14 sequence (whole entry): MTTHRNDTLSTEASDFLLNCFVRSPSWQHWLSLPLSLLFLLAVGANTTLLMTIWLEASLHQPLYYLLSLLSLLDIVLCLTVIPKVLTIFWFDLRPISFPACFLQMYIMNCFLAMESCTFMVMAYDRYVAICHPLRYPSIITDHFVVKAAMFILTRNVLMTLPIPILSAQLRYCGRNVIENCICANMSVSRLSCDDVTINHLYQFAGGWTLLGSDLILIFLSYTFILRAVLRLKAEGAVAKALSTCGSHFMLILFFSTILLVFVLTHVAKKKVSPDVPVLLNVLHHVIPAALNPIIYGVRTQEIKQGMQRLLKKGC
Summary of the method: as §1

OR56A4 (Homo sapiens) = biological target: T15, OR56A4 (Homo sapiens) (UniProt Q8NGH8)
T15 sequence (whole entry): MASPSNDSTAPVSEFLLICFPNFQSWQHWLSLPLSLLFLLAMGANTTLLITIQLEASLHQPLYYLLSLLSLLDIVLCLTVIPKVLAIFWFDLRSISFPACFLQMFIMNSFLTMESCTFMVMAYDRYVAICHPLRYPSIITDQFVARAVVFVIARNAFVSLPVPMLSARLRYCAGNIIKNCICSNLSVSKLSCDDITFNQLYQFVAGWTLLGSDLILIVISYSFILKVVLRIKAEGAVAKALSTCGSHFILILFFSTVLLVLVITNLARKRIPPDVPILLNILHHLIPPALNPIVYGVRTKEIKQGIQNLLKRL
Summary of the method: as §1

OR56B1 (Homo sapiens) = biological target: T16, OR56B1 (Homo sapiens) (UniProt Q8NGI3)
T16 sequence (whole entry): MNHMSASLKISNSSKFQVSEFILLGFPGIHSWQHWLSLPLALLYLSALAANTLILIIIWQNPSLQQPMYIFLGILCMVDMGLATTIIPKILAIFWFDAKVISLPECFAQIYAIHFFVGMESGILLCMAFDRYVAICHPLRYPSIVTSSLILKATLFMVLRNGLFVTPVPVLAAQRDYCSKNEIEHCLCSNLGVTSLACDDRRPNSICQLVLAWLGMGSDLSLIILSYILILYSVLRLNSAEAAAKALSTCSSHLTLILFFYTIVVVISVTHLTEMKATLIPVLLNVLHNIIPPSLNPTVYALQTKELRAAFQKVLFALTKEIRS
Summary of the method: as §1

Measured: odorant receptor agonist call

CCCCCC1CCCC(=O)O1 (configuration not stated)
active: OR52K1 (Homo sapiens) | OR52L1 (Homo sapiens) | OR52M1 (Homo sapiens) | OR52N5 (Homo sapiens) | OR52R1 (Homo sapiens)
inactive: all other assays above
